Laboratory results taken from publication PMC9989852 (Food and chemical toxicology : an international journal …, 2022).
Several values for one entry are separate records, joined by “and”; a condition that tells them apart may be missing. Equal entries are not always repeated.

Columns and labels:
Assay type in all cases: in vivo, B6C3F1 mice
kidney, spleen = test: Kidney and spleen histopathology after 28-day dermal exposure; conditions: 1.25–5%, 28 days, data not shown
Procedure, shortened: (§1)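 Female B6C3F1 mice (5/group) received 25 μl/ear on the dorsal ear surfaces daily, with acetone as vehicle. Tissues were formalin-fixed about 24 h after the last dose: liver remainder, half spleen, right kidney and half ear pinna. Sections were paraffin-embedded, cut at 5 μm and stained with H&E. A veterinary pathologist read them per STP guideline and graded 1 (minimal) to 5 (severe) by extent.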

ear pinna [1] = test: Skin; conditions: dermal, 28 days
Procedure, shortened: (§2)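 Dosing was daily topical to both dorsal ears (25 μl/ear, acetone vehicle) in female B6C3F1 mice. Liver caudate lobe or half ear pinna was stored in RNAlater and homogenized in RLT buffer. RNA was isolated on RNeasy columns with DNase, and 1–2 μg was reverse-transcribed. TaqMan real-time PCR was read as 2−ΔΔCT vs vehicle, normalized to β-actin. Statistics: ANOVA/Dunnett's, or Kruskal-Wallis/Dunn's for unequal variance.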

[2] = PFAS concentration in serum; conditions: dermal, 28 days
Procedure, shortened: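 Serum came by cardiac puncture about 24 h after the final daily ear dose (25 μl/ear, acetone vehicle; female B6C3F1 mice). Samples underwent solid-phase extraction and LC/MS/MS. Short-chain analytes were quantified as linear isomer only; the legacy comparator was quantified as linear plus branched. Data are mean ± SE of 4–5 mice, one-way ANOVA with Dunnett's vs vehicle.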

ear pinna [3] = test: Ear; conditions: dermal, 28 days, mice affected of 5
Procedure, shortened: as §1

[4] = tested on: auricular draining lymph nodes (dLNs); test: Draining lymph node phenotyping by flow cytometry after 28-day dermal exposure; conditions: 28 days
Procedure, shortened: (§3)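 Female B6C3F1 mice (5/group) received 25 μl/ear daily to the dorsal ears in acetone. About 24 h after the last dose, tissues went into RPMI: both auricular dLNs, half spleen and one ear pinna. Single-cell suspensions were acquired on an LSR II, with populations gated per supplemental strategy and FMO gating controls. Results are mean ± SE, n=5, by one-way ANOVA.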

spleen = test: Spleen phenotyping by flow cytometry after 28-day dermal exposure; conditions: 28 days
Procedure, shortened: as §3

liver (caudate) = test: Liver gene expression; conditions: dermal, 28 days
Procedure, shortened: as §2

## O=C(O)C(F)(F)C(F)(F)C(F)(F)C(F)(F)C(F)(F)F [PFHxA, perfluorohexanoic acid]
kidney, spleen
  microscopic observations in the kidney or the spleen: No PFPeA, PFHxA, or PFHpA-related microscopic observations
Ear pinna [1]; 1.25–5%
  skin Pparδ gene expression: no changes
Ear pinna [1]; 2.5%
  skin Flg gene expression: increased
  skin Pparγ gene expression: decreased
Ear pinna [1]; 5%
  skin Flg gene expression: increased
  skin Lor gene expression: increased
  skin PPARα gene expression: decreased
  skin Pparγ gene expression: decreased
  skin S100a8 gene expression, increase: 16.8 fold
[2]; 2.5%
  PFAS serum concentration vs vehicle: significant increase
[2]; 5%
  PFAS serum concentration vs vehicle: significant increase
Ear pinna [3]; 1.25%
  Ear: Degeneration/regeneration, cartilage, focal, Mild (incidence): 0
  Ear: Fibrosis, dermis, focal, Minimal (incidence): 0
  Ear: Hyperkeratosis, epidermis, focal, Mild (incidence): 0
  Ear: Hyperkeratosis, epidermis, focal, Minimal (incidence): 1
  Ear: Hyperplasia, epidermis, focal, Mild (incidence): 0
  Ear: Hyperplasia, epidermis, focal, Minimal (incidence): 5/5 and 5
  Ear: Inflammation, mixed cell, dermis, Minimal (incidence): 0
  Ear: Inflammation, mononuclear cell, dermis, Minimal (incidence): 0
  Ear: Necrosis, epidermis, multifocal, Minimal (incidence): 0
Ear pinna [3]; 2.5%
  Ear: Degeneration/regeneration, cartilage, focal, Mild (incidence): 0
  Ear: Fibrosis, dermis, focal, Minimal (incidence): 0
  Ear: Hyperkeratosis, epidermis, focal, Mild (incidence): 0
  Ear: Hyperkeratosis, epidermis, focal, Minimal (incidence): 4/5 and 4
  Ear: Hyperplasia, epidermis, focal, Mild (incidence): 0
  Ear: Hyperplasia, epidermis, focal, Minimal (incidence): 5/5 and 5
  Ear: Inflammation, mixed cell, dermis, Minimal (incidence): 0
  Ear: Inflammation, mononuclear cell, dermis, Minimal (incidence): 0
  Ear: Necrosis, epidermis, multifocal, Minimal (incidence): 0
Ear pinna [3]; 5%
  Ear: Degeneration/regeneration, cartilage, focal, Mild (incidence): 1
  Ear: Fibrosis, dermis, focal, Minimal (incidence): 5/5 and 5
  Ear: Hyperkeratosis, epidermis, focal, Mild (incidence): 3/5 and 3
  Ear: Hyperkeratosis, epidermis, focal, Minimal (incidence): 2/5 and 2
  Ear: Hyperplasia, epidermis, focal, Mild (incidence): 4/5 and 4
  Ear: Hyperplasia, epidermis, focal, Minimal (incidence): 1
  Ear: Inflammation, mixed cell, dermis, Minimal (incidence): 4/5 and 4
  Ear: Inflammation, mononuclear cell, dermis, Minimal (incidence): 0
  Ear: Necrosis, epidermis, multifocal, Minimal (incidence): 0
[4]; 1.25%
  dLN B-cells cell number: 28.40 ± 6.63 × 10^5
  dLN B-cells frequency: 18.06 ± 2.12%
  dLN CD4^+ cell number: 5.93 ± 0.59 × 10^6
  dLN CD4^+ frequency: 40.24 ± 1.70%
  dLN CD8^+ cell number: 42.50 ± 4.15 × 10^5
  dLN CD8^+ frequency: 28.94 ± 1.29%
  dLN CD11b+ cell number: 16.20 ±3.71 × 10^4
  dLN CD11b+ frequency: 1.04 ± 0.12%
  dLN CD86 B-cells: 98.74 ±6.64 MFI
  dLN CD86 DCs: 11.60 ± 1.51 MFI x 10^2
  dLN Dendritic Cells cell number: 29.00 ±2.99 × 10^4
  dLN Dendritic Cells frequency: 2.01 ± 0.22 %
  dLN Eosinophils cell number: 96.70 ± 17.60 × 10^2
  dLN MHCII B-cells: 7.07 ± 0.37 MFI × 10^2
  dLN MHCII DCs: 57.30 ±2.79 MFI × IQ^2
  dLN NK cell number: 11.60 ±0.64 × 10^4
  dLN NK frequency: 0.82 ± 0.08%
  dLN Neutrophils cell number: 18.80 ±5.25 × 10^2
  dLN Total Cellularity: 15.00 ± 1.92 × 10^6
[4]; 2.5%
  dLN B-cells cell number: 32.50 ± 3.50 × 10^5
  dLN B-cells frequency: 15.94 ± 0.38%
  dLN CD4^+ cell number: 8.16 ± 0.58 × 10^6
  dLN CD4^+ frequency: 40.56 ± 1.03%
  dLN CD8^+ cell number: 56.80 ± 5.72 × 10^5
  dLN CD8^+ frequency: 27.94 ± 0.36%
  dLN CD11b+ cell number: 25.30 ± 2.29 × 10^4
  dLN CD11b+ frequency: 1.25 ± 0.04 %
  dLN CD86 B-cells: 93.54 ± 1.71 MFI
  dLN CD86 DCs: 13.20 ± 1.29 MFI x 10^2
  dLN Dendritic Cells cell number: 47.00 ± 5.39 × 10^4
  dLN Dendritic Cells frequency: 2.32 ± 0.14 %
  dLN Eosinophils cell number: 140.00 ± 17.30 × 10^2
  dLN MHCII B-cells: 7.16 ± 0.11 MFI × 10^2
  dLN MHCII DCs: 63.50 ± 5.71 MFI × IQ^2
  dLN NK cell number: 19.50 ± 2.26 × 10^4
  dLN NK frequency: 0.95 ± 0.03 %
  dLN Neutrophils cell number: 21.50 ± 1.28 × 10^2
  dLN Total Cellularity: 20.30 ± 1.81 × 10^6
[4]; 5%
  dLN B-cells cell number: 37.30 ± 1.54 × 10^5
  dLN B-cells frequency: 17.38 ± 0.94%
  dLN CD4^+ frequency: 41.58 ± 0.62%
  dLN CD8^+ cell number: 58.40 ± 4.46 × 10^5
  dLN CD8^+ frequency: 26.82 ± 0.64%
  dLN CD11b+ cell number: 26.00 ± 3.54 × 10^4
  dLN CD11b+ frequency: 1.18 ± 0.11%
  dLN CD86 B-cells: 101.54 ± 3.64 MFI
  dLN CD86 DCs: 9.15 ± 0.71 MFI x 10^2
  dLN Dendritic Cells cell number: 35.40 ± 5.48 × 10^4
  dLN Dendritic Cells frequency: 1.60 ± 0.19%
  dLN Eosinophils cell number: 142.00 ± 22.90 × 10^2
  dLN MHCII B-cells: 8.02 ± 0.64 MFI × 10^2
  dLN NK cell number: 17.70 ± 2.11 × 10^4
  dLN NK frequency: 0.80 ± 0.06%
  dLN Neutrophils cell number: 16.70 ± 2.99 × 10^2
  dLN Total Cellularity: 21.70 ± 1.26 × 10^6
spleen; 2.5%
  spleen MFI of CD86 on B-cells: increase
  spleen NK cell frequency: increase
  spleen frequency of CD11b + Ly6C + cells: significant decrease
spleen; 5%
  spleen MFI of CD86 on B-cells: increase
  spleen frequency of CD11b + Ly6C + cells: significant decrease
Liver (caudate); 1.25%
  liver Pparδ expression: decreasing
Liver (caudate); 2.5%
  liver Acox1 gene expression: increase
  liver Fabp1 gene expression: increased
  liver Pparδ expression: decreasing
Liver (caudate); 5%
  liver Cd36 gene expression, increase: 4.6 fold
  liver Ehhadh gene expression, increase: 4.8 fold
  liver Pparδ expression: decreasing
